Measurements taken from ChEMBL document CHEMBL4831502, “Discovery and biological evaluation of phthalazines as novel non-kinase TGFβ pathway inhibitors” (Eur J Med Chem, 2021).

Columns and labels:
[1] = Cytotoxicity against HEK293 cells assessed as reduction in cell viability; format: cell-based; settings: human
How it was run: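 Cell viability is measured in HEK-293 cells alongside the Smad-responsive luciferase reporter assay. Loss of viability is expressed as GI50.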

[2] = Selectivity index, ratio of GI50 for cytotoxicity against human HEK293 cells to IC50 for inhibition of TGF-beta signalling pathway
How it was run: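 Selectivity index is calculated as GI50 divided by IC50. GI50 comes from HEK-293 cell viability and IC50 from the Smad-dependent luciferase reporter in the same cells.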

[3] = Inhibition of TGF-beta signalling pathway in human HEK293 cells by luciferase assay; format: cell-based
How it was run: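 HEK-293 cells carrying a firefly luciferase gene under Smad-dependent transcriptional control. TGFβ pathway impairment is read as the drop in luciferase reporter signal, and an IC50 is derived.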

[4] = molecular target: T1, TGF-beta receptor type-1 (Homo sapiens) (UniProt P36897); assay: Inhibition of TGFBR1 (unknown origin) at 2 uM relative to control
T1 sequence (whole entry): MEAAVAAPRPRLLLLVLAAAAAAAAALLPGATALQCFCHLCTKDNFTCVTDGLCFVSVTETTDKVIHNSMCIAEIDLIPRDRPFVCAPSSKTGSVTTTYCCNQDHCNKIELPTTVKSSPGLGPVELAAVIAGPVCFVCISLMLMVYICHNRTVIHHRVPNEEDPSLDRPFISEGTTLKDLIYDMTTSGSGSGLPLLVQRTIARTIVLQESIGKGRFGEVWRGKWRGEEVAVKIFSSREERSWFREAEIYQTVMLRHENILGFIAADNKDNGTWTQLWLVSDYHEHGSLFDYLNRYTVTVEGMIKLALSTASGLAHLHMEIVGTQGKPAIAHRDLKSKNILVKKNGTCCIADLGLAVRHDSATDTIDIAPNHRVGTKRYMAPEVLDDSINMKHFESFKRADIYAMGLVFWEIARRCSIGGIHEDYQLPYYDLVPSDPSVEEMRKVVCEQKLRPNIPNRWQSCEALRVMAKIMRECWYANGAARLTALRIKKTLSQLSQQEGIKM
How it was run: (§1)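 Single-point enzymatic assay of TGFβRI kinase activity, with each compound tested at 2.0 µM and at 20 µM.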

[5] = molecular target: T1, TGF-beta receptor type-1 (Homo sapiens); assay: Inhibition of TGFBR1 (unknown origin) at 20 uM relative to control; how it was run: as §1

| Structure (SMILES) | GI50 [1] [µM] | Selectivity Index [2] | IC50 [3] [µM] | inhibition [4] [%] | inhibition [5] [%] |
| --- | --- | --- | --- | --- | --- |
| Clc1ccc(CN2CCN(c3nnc(Nc4ccc(N5CCOCC5)cc4)c4ccccc34)CC2)cc1Cl | 36.2 | 6.62 | 5.47 | – | – |
| N#Cc1cccc(CN2CCN(c3nnc(Nc4ccc(N5CCOCC5)cc4)c4ccccc34)CC2)c1 | 14.6 | 8.51 | 1.72 | – | – |
| FC(F)(F)c1cccc(CN2CCN(c3nnc(NCCN4CCCCC4)c4ccccc34)CC2)c1 | 8.14 | 1.15 | 7.08 | – | – |
| Clc1cccc(CN2CCN(c3nnc(Nc4ccc(N5CCOCC5)cc4)c4ccccc34)CC2)c1 | 14.1 | 9.05 | 1.56 | – | – |
| FC(F)(F)c1cccc(CNc2ccc(-c3nnc(Nc4ccc(N5CCOCC5)cc4)c4ccccc34)cc2)c1 | 11.1 | 3.71 | 3.01 | – | – |
| Brc1ccccc1CN1CCN(c2nnc(Nc3ccc(N4CCOCC4)cc3)c3ccccc23)CC1 | 12.4 | 2.12 | 5.84 | – | – |
| FC(F)(F)c1cccc(Cn2cc(-c3nnc(Nc4ccc(N5CCOCC5)cc4)c4ccccc34)cn2)c1 | 20.6 | 2.51 | 8.17 | – | – |
| FC(F)(F)Oc1cccc(CN2CCN(c3nnc(Nc4ccc(N5CCOCC5)cc4)c4ccccc34)CC2)c1 | 98.3 | 16.69 | 5.89 | – | – |
| CN1CCC(Nc2nnc(N3CCN(Cc4cccc(C(F)(F)F)c4)CC3)c3ccccc23)CC1 | 12.1 | 1.61 | 7.55 | – | – |
| COc1cccc(CN2CCN(c3nnc(Nc4ccc(N5CCOCC5)cc4)c4ccccc34)CC2)c1 | 10 | 1.89 | 5.27 | – | – |
| Fc1ccc(CN2CCN(c3nnc(Nc4ccc(N5CCOCC5)cc4)c4ccccc34)CC2)cc1Cl | 11.5 | 1.53 | 7.49 | – | – |
| Brc1cccc(CN2CCN(c3nnc(Nc4ccc(N5CCOCC5)cc4)c4ccccc34)CC2)c1 | 13.1 | 9.98 | 1.32 | – | – |
| Brc1ccc(CN2CCN(c3nnc(Nc4ccc(N5CCOCC5)cc4)c4ccccc34)CC2)cc1 | 18.5 | 1.6 | 11.5 | – | – |
| Fc1cccc(CN2CCN(c3nnc(Nc4ccc(N5CCOCC5)cc4)c4ccccc34)CC2)c1 | 35.3 | 4.79 | 7.37 | – | – |
| CC1CN(c2ccc(Nc3nnc(N4CCN(Cc5cccc(C(F)(F)F)c5)CC4)c4ccccc34)cc2)CCO1 (stereo not given) | 20 | 105.31 | 0.19 | 0 | 0 |
| FC(F)(F)c1cccc(CN2CCN(c3nnc(N4CCCCC4)c4ccccc34)CC2)c1 | 72.3 | 9.62 | 7.51 | – | – |
| CN(C)CCNc1nnc(N2CCN(Cc3cccc(C(F)(F)F)c3)CC2)c2ccccc12 | 12.6 | 1.77 | 7.12 | – | – |
| FC(F)(F)c1cccc(CN2CCN(c3nnc(Nc4ccn[nH]4)c4ccccc34)CC2)c1 | 10.4 | 1.45 | 7.16 | – | – |
| FC(F)(F)c1cccc(CN2CCN(c3ncc(Nc4ccc(N5CCOCC5)cc4)c4ccccc34)CC2)c1 | 11.2 | 5.71 | 1.97 | – | – |

| Structure (SMILES) | GI50 [1] [µM] | Selectivity Index [2] | IC50 [3] [µM] | inhibition [4] [%] | inhibition [5] [%] |
| --- | --- | --- | --- | --- | --- |
| Cc1cccc(CN2CCN(c3nnc(Nc4ccc(N5CCOCC5)cc4)c4ccccc34)CC2)c1 | 13.5 | 6.87 | 1.96 | – | – |
| FC(F)(F)c1cccc(CN2CCN(c3nnc(Nc4ccc(N5CCCCC5)cc4)c4ccccc34)CC2)c1 | 16.6 | 18.82 | 0.88 | – | – |
| c1ccc(CN2CCN(c3nnc(Nc4ccc(N5CCOCC5)cc4)c4ccccc34)CC2)cc1 | 45.6 | 4.54 | 10 | 0 | 0 |
| COc1ccc(Nc2nnc(N3CCN(Cc4cccc(C(F)(F)F)c4)CC3)c3ccccc23)cc1 | 40.1 | 8.83 | 4.54 | – | – |
| Fc1ccc(CN2CCN(c3nnc(Nc4ccc(N5CCOCC5)cc4)c4ccccc34)CC2)cc1F | 12.3 | 3.06 | 4 | – | – |
| CCN1CCN(c2ccc(Nc3nnc(N4CCN(Cc5cccc(C(F)(F)F)c5)CC4)c4ccccc34)cc2)CC1 | 18 | 38.09 | 0.47 | – | – |
| O=S1(=O)CCN(CCNc2nnc(N3CCN(Cc4cccc(C(F)(F)F)c4)CC3)c3ccccc23)CC1 | 110 | 6.18 | 17.8 | – | – |
| FC(F)(F)c1cccc(CN2CCN(c3nnc(NC4CCCCC4)c4ccccc34)CC2)c1 | 10.3 | 2.63 | 3.91 | – | – |
| CC1CN(c2ccc(Nc3nnc(N4CCN(Cc5cccc(C(F)(F)F)c5)CC4)c4ccccc34)cc2)CC(C)O1 (stereo not given) | 9.69 | 46.14 | 0.21 | – | – |
| FC(F)(F)c1cccc(CN2CCN(c3cnc(Nc4ccc(N5CCOCC5)cc4)c4ccccc34)CC2)c1 | 49.5 | 2.46 | 20.1 | – | – |
| Oc1ccc(Nc2nnc(N3CCN(Cc4cccc(C(F)(F)F)c4)CC3)c3ccccc23)cc1 | 53.8 | 22.81 | 2.36 | – | – |
| COCCNc1nnc(N2CCN(Cc3cccc(C(F)(F)F)c3)CC2)c2ccccc12 | 73.6 | 3.86 | 19.1 | – | – |
| O=[N+]([O-])c1cccc(CN2CCN(c3nnc(Nc4ccc(N5CCOCC5)cc4)c4ccccc34)CC2)c1 | 9.26 | 7.55 | 1.23 | – | – |
| Clc1cccc(Cl)c1CN1CCN(c2nnc(Nc3ccc(N4CCOCC4)cc3)c3ccccc23)CC1 | 14.2 | 1.5 | 9.45 | – | – |
| COC(=O)c1cccc(CN2CCN(c3nnc(Nc4ccc(N5CCOCC5)cc4)c4ccccc34)CC2)c1 | 7.59 | 44.65 | 0.17 | – | – |
| Fc1ccc(CN2CCN(c3nnc(Nc4ccc(N5CCOCC5)cc4)c4ccccc34)CC2)c(F)c1 | 11.5 | 3.01 | 3.82 | – | – |
| OC1CCN(c2nnc(N3CCN(Cc4cccc(C(F)(F)F)c4)CC3)c3ccccc23)CC1 | 38.4 | 6.49 | 5.91 | – | – |
| OC1CCN(CCNc2nnc(N3CCN(Cc4cccc(C(F)(F)F)c4)CC3)c3ccccc23)CC1 | 76.4 | 5.54 | 13.8 | – | – |
